{"data": "Experimental data of several laboratories"}
{"SMILES": "C[C@@H](CN1CCC(n2c(=O)[nH]c3cc(Cl)ccc32)CC1)NC(=O)c1ccc2ccccc2c1", "host": "male CD-1 mouse", "matrix": "brain", "route": "intravenous", "dose": "1 mg/kg", "setting": "single dose", "Cmax": "0.236 ng/mL"}
{"SMILES": "COC1=CC(c2ccc[nH]2)=N/C1=C\\c1cc(Cc2ccc(OC(F)(F)F)cc2)c(C)[nH]1.Cl", "host": "male CD-1 mouse", "matrix": "liver", "route": "oral", "dose": "40 mg/kg", "setting": "single dose", "Cmax": "2660 ng/mL"}
{"SMILES": "Cc1cc(-c2ccnc3[nH]cc(F)c23)cc(F)c1[C@@]1(O)[C@H](C)CN(C2CCS(=O)(=O)CC2)C[C@@H]1C", "host": "male CD-1 mouse", "matrix": "plasma", "route": "oral", "dose": "3 mg/kg", "Cmax": "750 ng/mL"}
{"SMILES": "C=CCn1c(=O)c2cnc(Nc3ccc(N4CCN(C)CC4)cc3)nc2n1-c1ccc2c(n1)[C@@](O)(CC)CC2", "host": "mouse", "matrix": "plasma", "route": "oral", "dose": "60 mg/kg", "Cmax": "10.5 µM"}
{"SMILES": "NCc1ccc(-c2nn(Cc3ccccc3)c3ccccc23)o1", "host": "male CD-1 mouse", "matrix": "plasma", "route": "intraperitoneal", "dose": "30 mg/kg", "Cmax": "4030 ng/mL"}
{"SMILES": "Cc1ncsc1-c1ccc([C@H](C)NC(=O)[C@@H]2C[C@@H](O)CN2C(=O)[C@@H](NC(=O)CCc2ccc(C#Cc3ccc(C(=O)NCCCn4cc(-c5ccc6c(c5)CCN6C(=O)Cc5cccc(OC(F)(F)F)c5)c5c(N)ncnc54)cc3)cn2)C(C)(C)C)cc1", "host": "male C57BL/6 mouse", "matrix": "plasma", "route": "intravenous", "dose": "1 mg/kg", "Cmax": "11900 ng/mL"}
{"SMILES": "O=C1CCC(N2Cc3cc(C4CCN(Cc5ccccc5)CC4)ccc3C2=O)C(=O)N1 (centres unmarked)", "host": "male CD-1 mouse", "matrix": "plasma", "route": "intravenous", "dose": "1 mg/kg", "Cmax": "204 ng/mL"}
{"SMILES": "COC1=CC(c2ccc[nH]2)=N/C1=C\\c1[nH]c(Cc2ccc(OC(F)(F)F)cc2)cc1Cc1ccc(OC(F)(F)F)cc1", "host": "male CD-1 mouse", "matrix": "liver", "route": "oral", "dose": "40 mg/kg", "setting": "single dose", "Cmax": "20300 ng/mL"}
{"SMILES": "COCC(=O)N1CCc2[nH]c3c(Cl)c(Cl)ccc3c2[C@@H]1C", "host": "C57BL/6 mouse", "matrix": "blood", "route": "oral", "dose": "20 mg/kg", "Cmax": "3.47 µM"}
{"SMILES": "CC(C)(C)c1sc2ncnc(Oc3c(F)cccc3OC(F)(F)F)c2c1-c1ccc(Cl)cc1", "host": "mouse", "matrix": "plasma", "route": "intravenous", "dose": "1 mg/kg", "setting": "single dose", "Cmax": "2560 ng/mL"}
{"SMILES": "Cc1ncsc1-c1ccc([C@H](CC(=O)N2CC3(C2)CN(c2ccc(C#Cc4ccc(C(=O)N5CCC(n6cc(-c7ccc8c(c7)CCN8C(=O)Cc7cccc(OC(F)(F)F)c7)c7c(N)ncnc76)CC5)cc4)cn2)C3)NC(=O)[C@@H]2C[C@@H](O)CN2C(=O)[C@@H](NC(=O)C2(F)CC2)C(C)(C)C)cc1", "host": "male C57BL/6 mouse", "matrix": "plasma", "route": "intravenous", "dose": "1 mg/kg", "Cmax": "19000 ng/mL"}
{"SMILES": "OCc1ccc(-c2nn(Cc3ccccc3)c3ccccc23)o1", "host": "male CD-1 mouse", "matrix": "plasma", "route": "intraperitoneal", "dose": "30 mg/kg", "Cmax": "5540 ng/mL"}
{"SMILES": "OCc1nc2ccc(NCc3ccc(C(F)(F)F)cc3)cc2[nH]1", "host": "male BALB/c mouse", "matrix": "plasma", "route": "intravenous", "dose": "1 mg/kg", "Cmax": "378 ng/mL"}
{"SMILES": "Cc1ncsc1-c1ccc([C@H](C)NC(=O)[C@@H]2C[C@@H](O)CN2C(=O)[C@@H](NC(=O)CCCCCCCCC(=O)N2CCC(n3cc(-c4ccc5c(c4)CCN5C(=O)Cc4cccc(OC(F)(F)F)c4)c4c(N)ncnc43)CC2)C(C)(C)C)cc1", "host": "male C57BL/6 mouse", "matrix": "plasma", "route": "intravenous", "dose": "1 mg/kg", "Cmax": "3420 ng/mL"}
{"SMILES": "Cc1nc2ccc(OCc3ccc(C(F)(F)F)cc3)cc2[nH]1", "host": "male BALB/c mouse", "matrix": "plasma", "route": "oral", "dose": "10 mg/kg", "Cmax": "5890 ng/mL"}
{"SMILES": "Cc1cc(-c2ccnc3[nH]cc(F)c23)cc(F)c1[C@@]1(O)[C@H](C)CN(C(=O)CN)C[C@@H]1C", "host": "male CD-1 mouse", "matrix": "plasma", "route": "intravenous", "dose": "1 mg/kg", "Cmax": "1980 ng/mL"}
{"SMILES": "Cc1ccc(OCC(=O)N[C@@H](Cc2c[nH]c3ccccc23)C(=O)OC(C)C)cc1", "host": "male Sprague-Dawley mouse", "matrix": "plasma", "route": "oral", "dose": "20 mg/kg", "Cmax": "2560 ng/mL"}
{"SMILES": "NCc1ccc(-c2nn(Cc3ccncc3)c3ccccc23)o1", "host": "male CD-1 mouse", "matrix": "plasma", "route": "oral", "dose": "10 mg/kg", "Cmax": "168 ng/mL"}
{"SMILES": "CN(C)C(=O)c1cc2cnc(Nc3ccc(-c4ccc5c(=O)cc(N6CCOCC6)oc5c4)cc3)nc2n1C1CCCC1", "host": "BALB/c mouse", "matrix": "plasma", "route": "oral", "dose": "20 mg/kg", "Cmax": "1440 ng/mL"}
{"SMILES": "CCOC(=O)c1c(NC(=O)CNC(C)C)sc2c1CCCCC2", "host": "male mouse", "matrix": "plasma", "route": "intraperitoneal", "dose": "100 mg/kg", "setting": "single dose", "Cmax": "6340 ng/mL"}
